In data set [1] the test system is P388. Put plainly: Compound was tested for antitumor activity against P388 Murine leukemia in BDF1 female mice at a dose of 32 mg/kg per injection. The data set is classed as functional, Mus musculus. The method, boiled down: (§1)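 P388 ascites cells (10^6) implanted ip into BDF1 female mice. Aziridinomitosene given on day 1 only, six mice per dose; ten saline-treated mice on day 1 only as controls. Read-out is median survival time in days, %T/C = MST treated/MST control × 100, with 125 taken as significant. Mitomycin C run as a positive control at its optimal dose.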

The subject of data set [2] is Mus musculus. The data set is described as follows: Average weight change of BDF1 female mice at a dose of 8 mg/kg per injection. The data set is classed as functional. The method, boiled down: (§2)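 BDF1 female mice implanted ip with 10^6 ascites leukemia cells, then given the aziridinomitosene on day 1 only, six mice per dose. Average weight change is the weight difference between the treated and control groups.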

The test system of data set [3] is P388. The data set is described as follows: Compound was tested for antitumor activity against P388 Murine leukemia in BDF1 female mice at a dose of 16 mg/kg per injection. The data set is classed as functional, Mus musculus. The method, boiled down:
as §1

Data set [4] can be described thus: Partition coefficient (logP). As to conditions: octanol/water. The format is physicochemical.
The test system of data set [5] is P388. The data set is described as follows: Compound was tested for antitumor activity against P388 Murine leukemia in BDF1 female mice at a dose of 8 mg/kg per injection. The format is functional, Mus musculus. The method, boiled down: as §1
Data set [6] has as its system Mus musculus. Put plainly: Average weight change of BDF1 female mice at a dose of 32 mg/kg per injection. The data set is classed as functional. The method, boiled down:
as §2

For data set [7], the system named is Mus musculus. The data set is described as follows: Average weight change of BDF1 female mice at a dose of 64 mg/kg per injection. The format is functional. The method, boiled down: as §2
The test system of data set [8] is P388. The data set is described as follows: Compound was tested for antitumor activity against P388 Murine leukemia in BDF1 female mice at a dose of 4 mg/kg per injection. The data set is classed as functional, Mus musculus. The method, boiled down: as §1
Data set [9] has as its system P388. Put plainly: Compound was tested for antitumor activity against P388 Murine leukemia in BDF1 female mice at a dose of 64 mg/kg per injection. The format is functional, Mus musculus. The method, boiled down: as §1
For data set [10], the system named is P388. The data set is described as follows: Minimum effective dose determined against P-388 Murine leukemia in BDF1 female mice. The data set is classed as functional. As to conditions: Mus musculus, read-out: MED.
Data set [11] relates to Mus musculus. The data set is described as follows: Average weight change of BDF1 female mice at a dose of 16 mg/kg per injection. The format is functional. The method, boiled down:
as §2

In data set [12] the test system is Mus musculus. Put plainly: Average weight change of BDF1 female mice at a dose of 4 mg/kg per injection. The data set is classed as functional. The method, boiled down: as §2
For data set [13], the system named is P388. The data set is described as follows: Compound was tested for antitumor activity against P388 Murine leukemia in BDF1 female mice at a dose of 3.2 mg/kg per injection given as MST treated / MST control x 100. The format is functional, Mus musculus. The method, boiled down: as §1
The subject of data set [14] is L1210. Put plainly: Compound was tested for antitumor activity against L-1210 Murine leukemia in BDF1 female mice at a dose of 1.5 mg/kg per injection. The data set is classed as functional, Mus musculus. The method, boiled down:
(§3)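 L-1210 leukemia, NCI protocol: 10^6 ascites cells implanted ip into BDF1 female mice. Six mice per dose, single dose on day 1 only, with a 36-mouse control group. Read-out is median survival time (MST), reported as %T/C = MST treated/MST control × 100, with 125 taken as significant. Average weight change is treated minus control weight.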

Data set [15] has as its system L1210. Put plainly: Compound was tested for antitumor activity against L-1210 Murine leukemia in BDF1 female mice at a dose of 6 mg/kg per injection. The data set is classed as functional, Mus musculus. The method, boiled down: (§4)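 L-1210 run per NCI protocol. 10^6 ascites cells implanted ip into BDF1 female mice. Aziridinomitosene given on day 1 only, six mice per dose, with a control group of 36 mice. Median survival time in days is recorded, and %T/C = MST treated/MST control × 100, with 125 taken as significant.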

For data set [16], the system named is Mus musculus. Put plainly: Average weight change of BDF1 female mice at a dose of 3 mg/kg per injection. The format is functional. The method, boiled down:
as §3

The test system of data set [17] is Mus musculus. The data set is described as follows: Average weight change of BDF1 female mice at a dose of 1.5 mg/kg per injection. The format is functional. The method, boiled down:
as §3

Data set [18] concerns L1210. The data set is described as follows: Compound was tested for antitumor activity against L-1210 Murine leukemia in BDF1 female mice at a dose of 12 mg/kg per injection. The data set is classed as functional, Mus musculus. The method, boiled down:
as §4

Data set [19] concerns Mus musculus. Put plainly: Average weight change of BDF1 female mice at a dose of 12 mg/kg per injection. The data set is classed as functional. The method, boiled down:
as §2

Data set [20] concerns Mus musculus. The data set is described as follows: Average weight change of BDF1 female mice at a dose of 6 mg/kg per injection. The format is functional. The method, boiled down:
as §2

The test system of data set [21] is L1210. The data set is described as follows: Compound was tested for antitumor activity against L-1210 Murine leukemia in BDF1 female mice at a dose of 3 mg/kg per injection. The format is functional, Mus musculus. The method, boiled down:
as §3

Each structure is given as a SMILES string.

The logP is a log measure of how a compound divides between an organic and an aqueous phase. Higher therefore signals higher lipophilicity. For orientation: T/C means the result in the treated group divided by that in the control group, in per cent. For `CC1=C(NCc2ccco2)C(=O)c2c(COC(N)=O)c3n(c2C1=O)CC1NC31` (stereo unspecified), the MST in the data set with P388 [1] was 189 days; in the data set on P388 [3], 156 days; with P388 [5], 144 days; in the data set on P388 [8], 122 days; in the data set with P388 [9], 183 days. Also, the Weight change was 0.1 g in the data set on Mus musculus [2]; -1.2 g with Mus musculus [6]; -1.8 g with Mus musculus [7]; -1.7 g in the data set on Mus musculus [11]; -0.7 g in the data set with Mus musculus [12]. In addition, the logP in data set [4] was 1.33. The minimal effective dose in the data set with P388 [10] came to 8 mg/kg. This molecule registered a T/C in the data set with P388 [13] of 228%.

Turning to `CO[C@@]12[C@H](COC(N)=O)C3=C(C(=O)C(C)=C(N)C3=O)N1C[C@@H]1N[C@@H]12` [MITOMYCIN], the T/C with L1210 [14] is reported as 116%; in the data set on L1210 [21], 118%. Also, the % T/C in the data set on L1210 [15] worked out at 146%; in the data set on L1210 [18], 118%. The Weight change was -0.9 g with Mus musculus [16], -0.8 g in the data set with Mus musculus [17], -4.8 g in the data set on Mus musculus [19] and -3.3 g in the data set with Mus musculus [20].

The record behind these values is ChEMBL document CHEMBL1123541, “Preparation and antitumor activity of 7-substituted 1,2-aziridinomitosenes” (J Med Chem, 1986).
